The values that follow come from ChEMBL document CHEMBL1126560, “Endothelin-1 analogues substituted at both position 18 and 19: highly potent endothelin antagonists with no selectivity for either receptor subtype ETA or ETB” (J Med Chem, 1993).

For orientation: pA2 means a measure of antagonist potency on a negative log scale. High values mean a more potent antagonist, low ones a weaker antagonist. One may read the IC50 as the concentration needed to halve the response being measured.

Test [1] deals with Endothelin receptor, ET-A/ET-B (Homo sapiens) (UniProt P24530+P25101). Description: (§1) Antagonism of sarafotoxin S6c-induced vasoconstriction in rabbit pulmonary artery at both ETA and ETB receptors. The format is functional. Particulars: Oryctolagus cuniculus; target entry is the homologue from another species. The method in brief:
(§2)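 Rabbit pulmonary artery, endothelium-denuded 5-mm rings in Krebs-Henseleit, 95% O2-5% CO2, 37 °C, isometric tension. Compound added 15 min before cumulative sarafotoxin S6c. Tension normalized to 60 mM KCl response. Antagonism given as pA2 (van Rossum) or pD2' value; n in parentheses.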

Test [2] has as its target T1, Endothelin-1 receptor (Sus scrofa) (UniProt Q29010).
T1 sequence (whole entry): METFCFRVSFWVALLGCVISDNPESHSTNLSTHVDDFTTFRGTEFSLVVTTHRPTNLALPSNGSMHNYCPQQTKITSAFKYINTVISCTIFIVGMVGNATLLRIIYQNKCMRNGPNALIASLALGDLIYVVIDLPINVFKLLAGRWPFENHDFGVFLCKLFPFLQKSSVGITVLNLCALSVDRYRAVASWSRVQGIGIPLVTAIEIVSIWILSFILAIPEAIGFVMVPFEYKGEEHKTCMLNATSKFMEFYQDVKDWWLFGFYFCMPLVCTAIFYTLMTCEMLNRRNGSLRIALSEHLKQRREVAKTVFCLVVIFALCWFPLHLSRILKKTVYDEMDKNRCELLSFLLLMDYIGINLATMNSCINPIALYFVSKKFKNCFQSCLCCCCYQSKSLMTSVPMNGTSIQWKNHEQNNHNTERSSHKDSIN
Nature of the test: Tested for the ETA receptor agonist activity by measuring maximum vasoconstriction in porcine coronary artery. The format is functional, tissue-based. The method in brief: (§3)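 Porcine right coronary artery, endothelium-denuded helical strips in Krebs-Henseleit, 37 °C, isometric tension. Compound applied cumulatively, up to 1 μM. Maximal contraction expressed as % of 60 mM KCl-induced tension; n in parentheses.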

Test [3] has as its target T2, Endothelin receptor, ET-A/ET-B (Homo sapiens, UniProt P24530+P25101).
T2 sequence (P24530 whole entry): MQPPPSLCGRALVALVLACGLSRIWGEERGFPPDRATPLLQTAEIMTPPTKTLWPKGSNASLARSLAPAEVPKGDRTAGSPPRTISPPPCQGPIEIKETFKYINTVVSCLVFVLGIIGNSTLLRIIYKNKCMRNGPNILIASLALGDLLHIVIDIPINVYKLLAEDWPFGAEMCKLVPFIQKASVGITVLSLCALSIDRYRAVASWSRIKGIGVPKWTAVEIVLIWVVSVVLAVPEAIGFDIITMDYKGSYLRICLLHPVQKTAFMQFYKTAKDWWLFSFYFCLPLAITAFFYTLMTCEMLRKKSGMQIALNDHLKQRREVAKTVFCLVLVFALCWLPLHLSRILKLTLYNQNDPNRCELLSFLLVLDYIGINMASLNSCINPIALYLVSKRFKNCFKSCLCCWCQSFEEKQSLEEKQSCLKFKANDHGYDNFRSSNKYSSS
T2 sequence (P25101 whole entry): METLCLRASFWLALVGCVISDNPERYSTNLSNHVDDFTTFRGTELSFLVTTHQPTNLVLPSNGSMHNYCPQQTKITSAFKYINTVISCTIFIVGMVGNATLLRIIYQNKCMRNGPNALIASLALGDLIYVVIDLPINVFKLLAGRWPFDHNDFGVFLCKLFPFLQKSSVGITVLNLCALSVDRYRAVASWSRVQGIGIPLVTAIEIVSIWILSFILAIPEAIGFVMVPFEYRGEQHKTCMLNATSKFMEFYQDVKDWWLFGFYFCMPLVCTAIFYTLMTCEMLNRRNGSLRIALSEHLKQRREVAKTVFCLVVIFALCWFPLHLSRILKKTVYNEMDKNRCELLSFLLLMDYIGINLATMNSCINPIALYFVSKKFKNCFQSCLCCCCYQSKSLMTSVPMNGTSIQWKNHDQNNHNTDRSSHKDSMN
The test is described as §1. The format is functional, Oryctolagus cuniculus. Particulars: target entry is the homologue from another species. The method in brief:
as §2

Test [4] has as its target T3, Endothelin-1 receptor (Sus scrofa, UniProt Q29010).
T3 sequence (Q29010 whole entry): T1 sequence (whole entry)
Nature of the test: Tested for the competitive binding versus [125I]- ET-1 determined in porcine cardiac ventricular membrane for Endothelin A receptor. The method in brief:
(§4)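 Membranes (porcine cardiac ventricle at 12 μg/mL for ETA; bovine cerebrum at 150 μg/mL for ETB) in pH 7.2 Tris/EGTA/Mg acetate/0.1% BSA buffer with protease inhibitors. Incubated with 100 pM [125I]ET-1 and varied compound for 1 h at 25 °C, then filtered and counted by gamma counter. IC50 given as mean ± SEM of ≥3 determinations.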

Test [5] addresses T3, Endothelin-1 receptor. Nature of the test: ETA receptor antagonist activity was measured by inhibition of ET-1 induced vasoconstriction in isolated porcine coronary artery. The format is functional, tissue-based. The following applies: read-out: pA2 (converted). An outline of the steps:
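Porcine right coronary artery, endothelium-denuded 2 × 5-mm helical strips in Krebs-Henseleit, 95% O2-5% CO2, 37 °C, isometric tension. Compound added 15 min before cumulative ET-1. Tension normalized to 60 mM KCl. pA2 by van Rossum's method; n in parentheses.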

Test [6] addresses T4, Endothelin receptor type B (Bos taurus, UniProt P28088).
T4 sequence (P28088 whole entry): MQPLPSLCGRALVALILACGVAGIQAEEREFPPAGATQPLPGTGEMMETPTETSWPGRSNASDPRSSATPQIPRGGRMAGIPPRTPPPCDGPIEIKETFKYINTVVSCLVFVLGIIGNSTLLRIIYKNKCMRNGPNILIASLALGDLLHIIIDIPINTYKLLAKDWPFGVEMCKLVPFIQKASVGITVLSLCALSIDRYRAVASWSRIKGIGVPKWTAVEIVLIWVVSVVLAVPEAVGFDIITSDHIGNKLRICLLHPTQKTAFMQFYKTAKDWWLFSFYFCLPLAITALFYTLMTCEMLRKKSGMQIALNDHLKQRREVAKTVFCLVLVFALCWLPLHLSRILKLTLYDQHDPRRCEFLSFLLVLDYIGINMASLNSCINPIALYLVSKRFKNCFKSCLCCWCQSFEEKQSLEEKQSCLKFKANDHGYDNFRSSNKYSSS
Description: Tested for the competitive binding versus [125I]- ET-1 determined in bovine cerebrum membrane for Endothelin B receptor. The format is cell membranes. The method in brief: as §4

For test [7], the target named is T1, Endothelin-1 receptor (Sus scrofa). Description: Endothelin A receptor agonist activity as maximum vasoconstriction in porcine coronary artery. The format is functional, tissue-based. An outline of the steps:
as §3

Molecule `CC[C@H](C)[C@H](NC(=O)[C@H](CC(C)C)NC(=O)[C@@H](NC(=O)[C@H](CC(C)C)NC(=O)[C@H](Cc1c[nH]cn1)NC(=O)[C@@H]1CSSC[C@@H](N)C(=O)N[C@@H](CO)C(=O)N[C@@H]2CSSC[C@@H](NC(=O)[C@H](CCC(=O)O)NC(=O)[C@@H](CCCCN)NC(=O)[C@H](CC(=O)O)NC(=O)[C@@H](CCSC)NC(=O)[C@H](CC(C)C)NC(=O)[C@@H](CO)NC(=O)[C@H](CO)NC2=O)C(=O)N[C@@H](C(C)C)C(=O)N[C@H](Cc2ccc(O)cc2)C(=O)N[C@@H](Cc2ccccc2)C(=O)N1)[C@H](C)O)C(=O)N[C@@H](Cc1c[nH]c2ccccc12)C(=O)O` registered a pD2 in test [1] of 8.7. Moreover, the Max vasoconstriction in test [2] amounted to 4.

As to `CC[C@H](C)[C@H](NC(=O)[C@H](CC(C)(C)C)NC(=O)[C@@H](NC(=O)[C@H](CC(C)C)NC(=O)[C@H](Cc1c[nH]cn1)NC(=O)[C@@H]1CSSC[C@H](N)C(=O)N[C@@H](CO)C(=O)N[C@H]2CSSC[C@H](NC(=O)[C@H](CCC(=O)O)NC(=O)[C@H](CCCCN)NC(=O)[C@H](CC(=O)O)NC(=O)[C@H](CCSC)NC(=O)[C@H](CC(C)C)NC(=O)[C@H](CO)NC(=O)[C@H](CO)NC2=O)C(=O)N[C@@H](C(C)C)C(=O)N[C@@H](Cc2ccc(O)cc2)C(=O)N[C@@H](Cc2ccccc2)C(=O)N1)[C@@H](C)O)C(=O)N[C@@H](Cc1c[nH]c2ccccc12)C(=O)O`, the pA2 in test [3] is listed as 8.4. Further, the IC50 on Endothelin-1 receptor [4] was 0.7 nM; in test [6], 0.25 nM. On Endothelin-1 receptor [5], the Kb is 39.8 nM.

In the case of `CC[C@H](C)[C@H](NC(=O)[C@H](CC1CCCCC1)NC(=O)[C@@H](NC(=O)[C@H](CC(C)C)NC(=O)[C@H](Cc1c[nH]cn1)NC(=O)[C@@H]1CSSC[C@@H](N)C(=O)N[C@@H](CO)C(=O)N[C@@H]2CSSC[C@H](NC(=O)[C@H](CCC(=O)O)NC(=O)[C@@H](CCCCN)NC(=O)[C@@H](CC(=O)O)NC(=O)[C@@H](CCSC)NC(=O)[C@H](CC(C)C)NC(=O)[C@@H](CO)NC(=O)[C@H](CO)NC2=O)C(=O)N[C@@H](C(C)C)C(=O)N[C@H](Cc2ccc(O)cc2)C(=O)N[C@@H](Cc2ccccc2)C(=O)N1)[C@@H](C)O)C(=O)N[C@@H](Cc1c[nH]c2ccccc12)C(=O)O`, in test [1], the pD2 came out at 7.8. Also, in test [7], the Max vasoconstriction was determined as 2.
